Scp1 inh – inhibitors of human Scp-1 phosphatase; Q9GZU7; 340,000 compounds, 0.88% hits; Recombinant Scp1, phosphopeptide, malachite green phosphate absorbance; inhibition, % at 20 µM;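 active = inhibition above about 50% at 20 µM, limit read from the data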
Target sequence (Q9GZU7 76-261 limits assumed): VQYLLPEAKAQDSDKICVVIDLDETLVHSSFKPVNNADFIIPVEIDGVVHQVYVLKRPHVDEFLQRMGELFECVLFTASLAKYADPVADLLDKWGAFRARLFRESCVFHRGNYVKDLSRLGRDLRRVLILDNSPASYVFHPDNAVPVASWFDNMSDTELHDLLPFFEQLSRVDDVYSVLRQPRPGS
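System: truncated SCP-1 phosphatase (76-261aa); medium: Tris acetate buffer pH 5.5 with MgCl2 and Tween-20; incubation: 45 min room-temperature reaction, 5 min colour, 30 min stabiliser; compound: single 20 µM dose, 1% DMSO; reagent: Phosphorylated 17-residue peptide substrate; read-out: % inhibition at 20 µM; technique: colorimetric free-phosphate detection, absorbance 630 nm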
LMPTP inh – LMPTP (human) inhibition; P24666; recombinant LMPTP-A, OMFP fluorogenic substrate, fluorescence intensity; inhibition, % at 20 µM; 360,000 compounds, 0.22% hits;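 active = compounds that cut the enzyme signal by at least half of the control window in the single-dose screen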
Target sequence (P24666 whole entry, looked up): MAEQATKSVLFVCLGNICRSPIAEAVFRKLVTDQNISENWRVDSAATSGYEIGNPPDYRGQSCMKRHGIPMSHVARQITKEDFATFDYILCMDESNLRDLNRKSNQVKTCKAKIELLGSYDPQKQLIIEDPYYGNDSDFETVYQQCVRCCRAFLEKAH
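Test system – LMPTP-A enzyme · Amount – LMPTP-A at 0.625 nM final in the reaction · Buffer or medium – Bis-Tris pH 6.0, DTT, detergent · Reagent – OMFP 400 µM · Doses – single 20 µM dose · Schedule – reaction 50 min, room temperature, dark · Detection – fluorescence intensity of OMFP turnover product · Evaluation – percent inhibition versus substrate-only and uninhibited controls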
DNMT1 inh – inhibitors of human DNMT1 | 360,000 compounds, 0.83% hits | inhibition (reported as % activation of signal), % at 10 µM | DNMT1 molecular beacon, Hinp1I cleavage, fluorescence | P26358 | AID 588458; in the data active = inhibition above about 50%
Rpn11 block – Rpn11 (human) deubiquitinase inhibition. human 26S proteasome, Ub4-pepOG fluorescence polarization; 20S core pre-blocked with epoxomicin. inhibition, % at 20 µM. 360,000 compounds, 0.59% hits. AID 588493;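 active = inhibition at 20 µM, scaled to each plate's controls, above about 33%, limit read from the data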
STEP inh – blocks human striatal-enriched tyrosine phosphatase. P54829. recombinant STEP, OMFP fluorogenic substrate, fluorescence. inhibition, % at 20 µM. 360,000 compounds, 0.25% hits;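 active = inhibition at 20 µM, scaled per plate between control wells, above about 37%, limit read from the data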
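Measure: Control-normalized % inhibition with plate pattern correction | Test system: STEP phosphatase, cell-free reaction | Medium: pH 6.0 Bis-Tris with DTT and Tween 20 | Technique: Fluorescence, 480/540 nm | Times: Reaction 20 min, ambient temperature | Doses: Single compound dose of 20 µM, 1% DMSO final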
SUMO1-SIM PPI – alters human SUMO1 binding to SIM partners. P63165. SUMO1 binding to a labelled peptide, TR-FRET, 1 h. inhibition, % at 20 µM. 360,000 compounds, 0.33% hits; in the data active = inhibition above about 37%
Target sequence (P63165 whole entry, looked up): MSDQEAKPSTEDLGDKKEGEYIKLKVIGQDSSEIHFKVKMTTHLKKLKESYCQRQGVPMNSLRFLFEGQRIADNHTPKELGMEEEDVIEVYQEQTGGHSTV
Rpn11 inh conf – Rpn11 inhibition confirmation, single concentration; shares compounds with Rpn11 block; purified human 26S proteasome, Ub4-pepOG fluorescence polarization; proteasome pretreated with epoxomicin; inhibition, % at 20 µM; 1,900 compounds, 29% hits; AID 602318
MMP-2 counter – blocks human MMP-2, flagging nonselective RPN11 hits; shares compounds with Rpn11 block; recombinant MMP-2, FRET peptide cleavage fluorescence; inhibition, % at 20 µM; 1,900 compounds, 4% hits;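 note: human MMP-2 activated beforehand with APMA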
Thrombin FP – counter-screen for RPN11 inhibitors: inhibition of bovine thrombin | shares compounds with Rpn11 block | 1,900 compounds, 13% hits | bovine thrombin cleavage of Ub4-pepOG, fluorescence polarization | inhibition, % at 20 µM;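 active = mean inhibition at least 40% at 20 µM, or signal 3 deviations below plate average, so some actives read negative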
Of the large screens only hits and unclear results are named; the others gave an inactive call (follow-up assays come after a bar, where shown). A selection: hits, their analogues and other compounds. The true share with any hit is near 2.3%. Cut-off read from the data, not from the text of the source, unless noted: active = inhibition above about 40%; inactive = the rest.

CCn1cc(C(=O)O)c(=O)c2cnc(N3CCN(C(=S)NC(=O)c4ccc(F)c(F)c4)CC3)nc21	none
NC(CCc1ccccc1)c1csc(NC(=O)NCC2CCCCC2)n1 (stereo unspecified)	none (no result: Scp1 inh)
COc1ccc2c(c1)c[n+](C)c1c3cc(OC)c(OC)cc3ccc21	none (no result: Scp1 inh, DNMT1 inh, Rpn11 block, STEP inh)
O=C(OCC(=O)N1CCCC1=O)c1nc(Cl)c(Cl)c(Cl)c1Cl	none
Cc1cc(N)n(-c2ccc(C)c(C)c2)n1	none
Cc1noc(C)c1S(=O)(=O)Nc1ccc2c(c1)C(=O)N([C@H](C)CO)C[C@H](C)[C@@H](CN(C)C(=O)Nc1ccc(C(F)(F)F)cc1)O2	none
CNC(=O)[C@H]1O[C@@H](n2cnc3c(NCc4cccc(I)c4)ncnc32)[C@H](O)[C@@H]1O	none
COc1ccc(/C=N/NC(=O)c2nnn(-c3nonc3N)c2-c2cccs2)cc1OC	Rpn11 block 66 | Rpn11 inh conf inactive | MMP-2 counter inactive | Thrombin FP inactive
Cc1ccc(C)n1-c1ccc(C(=O)/C=C/N(C)C)cc1	Rpn11 block 50 | Rpn11 inh conf inactive | MMP-2 counter inactive | Thrombin FP inactive
Cc1ccc(N2CC(O)CSC2=Nc2ccccc2)cc1 (stereo unspecified)	none (no result: Scp1 inh)
CC(=O)c1sc(NC(=O)C(C)Oc2ccc3c(C)cc(=O)oc3c2)nc1C (stereo unspecified)	none
O=C1CSC(=S)N1N=Cc1ccc(Cl)s1	Rpn11 block 59.2 | Rpn11 inh conf 40.9 | MMP-2 counter inactive | Thrombin FP inactive
C[C@H](CO)N1C[C@H](C)[C@@H](CN(C)C)Oc2c(NC(=O)c3ccncc3)cccc2C1=O	none
Brc1cccc(-c2nc3ccc(Br)cn3c2Cc2ccccc2)c1	Rpn11 block 44.0 (no result: Scp1 inh) | Rpn11 inh conf inactive | MMP-2 counter inactive | Thrombin FP inactive
O=C(NCCCN1CCOCC1)c1cc2c(=O)[nH]c3ccccc3c2s1	Rpn11 block 58 | Rpn11 inh conf inactive | MMP-2 counter inactive | Thrombin FP inactive
CCN(CC)CCOC(=O)c1ccc(N/C=C(/C#N)c2nc(-c3ccc4c(c3)OCO4)cs2)cc1	Rpn11 block 86, STEP inh 86, SUMO1-SIM PPI 65 | Rpn11 inh conf 153 | MMP-2 counter inactive | Thrombin FP 71
CCCCCCCCCCCCCCCC[N+](C)(C)Cc1ccc(F)cc1	Rpn11 block 63 | Rpn11 inh conf 88 | MMP-2 counter inactive | Thrombin FP inactive
COc1ccc(/C=C2\SC(=S)N(CCCC(=O)Nc3ccc(C(=O)O)cc3)C2=O)cc1OC	Rpn11 block 55.9 | Rpn11 inh conf 67.2 | MMP-2 counter inactive | Thrombin FP 51.6
Nc1c(-c2ccccc2)c(CSc2nc3ccccc3[nH]2)nn1-c1cccc(Cl)c1	Rpn11 block 63 | Rpn11 inh conf 42 | MMP-2 counter inactive | Thrombin FP inactive
Cc1ccc(N(C)S(=O)(=O)c2ccc(-c3cc(C)no3)s2)cc1	none
Cc1noc(C)c1COC(=O)C1CCN(S(=O)(=O)c2ccc(F)cc2)CC1	none
Cc1cc(-c2csc(NC(=O)c3cccc(S(=O)(=O)N(C)C)c3)n2)c(C)n1-c1ccccc1	Rpn11 block 37.3 | Rpn11 inh conf inactive | MMP-2 counter inactive | Thrombin FP inactive
O=C(COc1ccc(Cl)cc1Cl)N/N=C/c1cccnc1	none
CCOc1ccccc1NC(=O)C(OC(=O)c1ccc(NC(=O)CC#N)cc1)c1ccccc1 (stereo unspecified)	Rpn11 block 45.3 | Rpn11 inh conf inactive | MMP-2 counter inactive | Thrombin FP inactive
Cc1cccc(C(O)C(O)c2cccc(C)n2)n1 (stereo unspecified)	Rpn11 block 99 | Rpn11 inh conf inactive | MMP-2 counter inactive | Thrombin FP inactive
Cc1c(Cl)cccc1NC(=O)CSc1nc(=O)n(CCCN2CCOCC2)c2c1CCCC2	none (no result: Scp1 inh)
CCCc1nc2ccc(C)cn2c1Cc1ccc(C)cc1	none (no result: Scp1 inh)
CCN(CC)CCOC(=O)c1ccc(N/C=C(/C#N)c2nc(-c3ccc(OC)cc3)cs2)cc1	Rpn11 block 59, SUMO1-SIM PPI 81 | Rpn11 inh conf 55 | MMP-2 counter inactive | Thrombin FP 77
O=C(NNC(=O)C1CC=CCC1)c1ccccc1Cl (stereo unspecified)	none
O=C(Nc1ccc2c(c1)CCC2)c1ccc(Br)o1	Rpn11 block 96.7 | Rpn11 inh conf inactive | MMP-2 counter inactive | Thrombin FP inactive
CCCNC(=O)C1(C)CCCN(C(=O)c2ccccc2F)C1 (stereo unspecified)	none (no result: Scp1 inh)
CN(C)c1ccc(C(=O)N2CCN(C(=O)C3CCCO3)CC2)cc1 (stereo unspecified)	none
CCC(C)C(=O)Nc1nc(C)c(-c2csc(Nc3ccc(Cl)cc3)n2)s1 (stereo unspecified)	Rpn11 block 39.1 | Rpn11 inh conf inactive | MMP-2 counter inactive | Thrombin FP inactive
O=c1nc(/C=C/c2cccn2-c2ccc([N+](=O)[O-])cc2)cc(C(F)(F)F)[nH]1	Rpn11 block 40 | Rpn11 inh conf inactive | MMP-2 counter inactive | Thrombin FP inactive
Cc1cc(C)n(CC(O)Cn2c3ccc(Br)cc3c3cc(Br)ccc32)c(=O)n1 (stereo unspecified)	none
CCN(CC)S(=O)(=O)c1cccc(NC(=O)COc2ccc(F)cc2Br)c1	Rpn11 block 46 | Rpn11 inh conf inactive | MMP-2 counter inactive | Thrombin FP inactive
COc1cc(/C=C(\C#N)c2nc(-c3cc4ccccc4oc3=O)cs2)ccc1O	Rpn11 block 72 | Rpn11 inh conf inactive | MMP-2 counter inactive | Thrombin FP inactive
CCCCCCCCCC[N+](C)(C)CC/C=C1/c2ccccc2Sc2ccc(Cl)cc21	Rpn11 block 48.0 | Rpn11 inh conf inactive | MMP-2 counter inactive | Thrombin FP inactive
Cc1cccc(OCCn2c(-c3ccco3)nc3ccccc32)c1	none
COc1cccc(OC)c1C(=O)Nc1cc2c(cc1N1CCOCC1)n(C)c(=O)n2C	none
COc1ccccc1NC(=O)CSc1nncs1	none
COC(=O)c1ccccc1NC(=O)CN1CCN(Cc2ccccc2)CC1	Rpn11 block 36.7 | Rpn11 inh conf inactive | MMP-2 counter inactive | Thrombin FP inactive

High-throughput results as filed in PubChem.
